Assay results reported in paper PMC7145530 (Nucleic Acids Research, 2019).

How the values were obtained:
PC-3 cells [1] = assay: Cell survival assay; assay type: cell-based, human; conditions: MTT, MMS 50–400 μM, 48 h
Summary of the method: (§1)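 Stable shRNA-knockdown cells (luciferase shRNA as control) seeded at 5000 per well in triplicate. MMS (0, 50, 100, 200, 300, 400 μM) was given continuously for 48 h. Medium was then replaced with 0.5 mg/ml MTT for 4 h at 37°C in the dark, formazan solubilised and A570 read. Percent viability given as mean ± SD from four experiments.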

NCI-H23 cells [2] = assay: Cell survival assay; assay type: cell-based, human; conditions: MTT, MMS 50–400 μM, 48 h
Summary of the method: as §1

PC-3 cells [3] = assay: Calcein-AM viability assay, PC-3; assay type: cell-based, human; conditions: MMS 400 μM, 48 h; knockdown of RAD51C, ALKBH3, or both
Summary of the method: (§2)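 PC-3 cells grown in Ham's F-12 GlutaMAX with 10% FBS at 37°C and 5% CO₂. Stable shRNA knockdown made by electroporation and 1 μg/ml puromycin selection for 30 days; the control shRNA targets luciferase. After MMS, cells were stained 30 min at 37°C with 2 μM Calcein AM in PBS and imaged by inverted fluorescence microscope. Percent MMS-induced cytotoxicity was plotted.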

NCI-H23 cells [4] = assay: Calcein-AM viability assay, NCI-H23; assay type: cell-based, human; conditions: MMS 400 μM, 48 h; knockdown of RAD51C, ALKBH3, or both
Summary of the method: as §2, with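 “NCI-H23” for “PC-3”, “DMEM” for “Ham's F-12 GlutaMAX”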

PC3 cells = assay: Immunofluorescence of 3meC, PC3; assay type: cell-based, human; conditions: 48 h
Summary of the method: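 Stable RAD51C and/or ALKBH3 shRNA-knockdown PC3 cells were grown on chamber slides with MMS, then fixed in 4% formaldehyde (15 min, RT). DNA was denatured in 1.5 M HCl for 30 min and neutralised with sodium borate pH 8.5. Cells were permeabilised (0.1% Triton X-100), blocked (1% BSA), stained with anti-3meC overnight at 4°C, then Alexa-594 secondary, with DAPI counterstain. Signal was quantified as mean ± SE of three independent assays by Student's t-test.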

[5] = tested on: MEFs, CHO and DT40 cell lines lacking RAD51C; cancer cells lacking ALKBH3; conditions: cited from earlier work
GST-ALKBH3 = assay: GST pull-down of His-RAD51C constructs; assay type: binding, human; conditions: 150 μg GST-ALKBH3, ∼100 μg His-protein, room temperature, 2 h; MNase
Summary of the method: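 His-RAD51C, full-length or Δ42–52, was expressed in E. coli BL21-CodonPlus(DE3)-RIL (1 mM IPTG, 16°C, 18 h) and purified on Ni-NTA. It was incubated with GST-ALKBH3 bound to glutathione beads in 25 mM Tris pH 7.5, 1 mM CaCl₂ and 500 mM NaCl, with 10 U micrococcal nuclease. In competition runs, RAD51C 42–52 or 33–41 peptide was added at 50, 250 or 500 μM. Bound protein was detected by SDS-PAGE and anti-6xHis western blot.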

ALKBH3 [6] = target: T1, ALKBH3 (Homo sapiens, UniProt Q96Q83); assay: Yeast two-hybrid with ALKBH3; assay type: binding; conditions: strain pJ69-4A; growth on dropout plates and lacZ reporter
T1 sequence (Q96Q83 1-286): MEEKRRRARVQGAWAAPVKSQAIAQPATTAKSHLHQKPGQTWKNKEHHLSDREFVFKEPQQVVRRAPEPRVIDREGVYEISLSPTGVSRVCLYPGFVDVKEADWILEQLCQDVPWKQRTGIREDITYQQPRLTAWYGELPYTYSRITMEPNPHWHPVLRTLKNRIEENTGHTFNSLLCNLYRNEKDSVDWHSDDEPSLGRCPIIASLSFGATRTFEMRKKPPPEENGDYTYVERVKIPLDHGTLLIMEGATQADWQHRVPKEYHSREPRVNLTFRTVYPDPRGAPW
Summary of the method: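 Full-length ALKBH2 or ALKBH3 fused to Gal4 binding domain (pGBKT7) was co-transformed with Gal4 activation domain (pACT2) fusions of RAD51, RAD51B, RAD51C, RAD51D, XRCC2 or XRCC3, or empty vectors. Transformants were selected on SD -Leu -Trp plates at 30°C for 2–3 days, then spotted on -His (triple) or -His -Ade (quadruple) dropout plates. lacZ was scored qualitatively by X-gal filter assay.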

RAD51B = assay: Yeast two-hybrid with RAD51B; assay type: binding, human; conditions: pGBKT7-RAD51C or pGBKT7-RAD51CΔ42-52
XRCC3 = assay: Yeast two-hybrid with XRCC3; assay type: binding, human; conditions: pGBKT7-RAD51C or pGBKT7-RAD51CΔ42-52
RAD51 = assay: Yeast two-hybrid with RAD51; assay type: binding, human; conditions: pGBKT7-RAD51C or pGBKT7-RAD51CΔ42-52
RAD51D = assay: Yeast two-hybrid with RAD51D; assay type: binding, human; conditions: pGBKT7-RAD51C or pGBKT7-RAD51CΔ42-52
ALKBH3 [7] = target: T1, ALKBH3; assay: Co-immunoprecipitation; assay type: binding; conditions: for co-immunoprecipitation of endogenous ALKBH3: NCI-H23 and PC-3, Flag-HA-RAD51C constructs
ALKBH3 [8] = target: T1, ALKBH3; assay: Demethylation assay by direct detection of formaldehyde; assay type: biochemical
ALKBH3 [9] = target: T1, ALKBH3; assay: Demethylation assay by dot-blot analysis, 3′-tailed DNA; assay type: biochemical; conditions: ALKBH3 0.4 μM, RAD51C or RAD51CΔ42–52 8 μM, 3′-tailed DNA 8 μM, anti-3meC antibody
ALKBH3 [10] = target: T1, ALKBH3; assay: Steady-state; assay type: biochemical
[11] = tested on: mutant ALKBH3 (H191A, D193A and H257A); assay: Demethylation assay with mutant ALKBH3; assay type: biochemical, human; conditions: mutant ALKBH3 0.2 μM, RAD51C 4.0 μM
NCI-H23 cells [12] = assay: Immunofluorescence of 3meC, NCI-H23; assay type: cell-based, human; conditions: stable RAD51C knockdown NCI-H23, MMS 400 μM, 48 h; at least 50 cells counted
Summary of the method: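 RNAi-resistant Flag-HA-RAD51C, wild-type or Δ42–52, was electroporated into stable RAD51C-knockdown cells 24 h before MMS. Cells were fixed in formaldehyde, denatured in HCl, then co-stained for anti-HA (recombinant protein) and anti-3meC, with DAPI. Images were taken by fluorescence microscopy and signals quantified.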

[13] = combined RAD51C and ALKBH3 knockdown
[14] = stable RAD51C and ALKBH3 knockdown
[15] = HEK-293T, Flag-HA-RAD51C constructs and Myc-ALKBH3 co-expressed, anti-Flag
[16] = 3′-tailed DNA 0.6–9.6 μM, ALKBH3 0.2 μM, RAD51C or RAD51CΔ42–52 4 μM, FDH-coupled

COS(C)(=O)=O [MMS, methyl methanesulphonate]
cell survival, combined knockdown (PC-3 cells [1]; [13]): severe cell survival defect
cell proliferation (PC-3 cells [1]; [14]): significantly affected
cell survival, combined knockdown (NCI-H23 cells [2]; [13]): severe cell survival defect
cell proliferation (NCI-H23 cells [2]; [14]): significantly affected
MMS sensitivity (Calcein-AM) (PC-3 cells [3]): MMS sensitive
MMS sensitivity (Calcein-AM) (NCI-H23 cells [4]): MMS sensitive
3meC accumulation in nucleus (PC3 cells; MMS 400 μM, ALKBH3 knockdown): a number of cells showed 3meC accumulation in the nucleus
3meC level, effect less than ALKBH3 knockdown (PC3 cells; MMS 400 μM, RAD51C knockdown): ~50%
3meC accumulation in nucleus (PC3 cells; MMS 400 μM, combined RAD51C and ALKBH3 knockdown): 3meC accumulation in the nucleus in a manner epistatic with ALKBH3 knockdown
3meC signal in nucleus (PC3 cells; MMS 400 μM, control shRNA): no visible signal for 3meC were detected in the nucleus
MMS sensitivity [5]: MMS sensitivity

RAD51C: human RAD51 paralogue, recombinant or expressed (tag-less, His-tag or Flag-HA)
pull-down by GST-ALKBH3 (GST-ALKBH3): could be pulled down by GST-ALKBH3
yeast two-hybrid interaction with ALKBH3 (ALKBH3 [6]): robust interaction
yeast two-hybrid interaction with RAD51B (RAD51B): interacted strongly
yeast two-hybrid interaction with XRCC3 (XRCC3): interacted strongly
yeast two-hybrid interaction with RAD51 (RAD51): weak interaction
yeast two-hybrid interaction with RAD51D (RAD51D): weak interaction
co-immunoprecipitation of ALKBH3 (ALKBH3 [7]; [15]): ALKBH3 was immunoprecipitated with RAD51C
co-immunoprecipitation of endogenous ALKBH3 (ALKBH3 [7]; anti-Flag): immunoprecipitated endogenous ALKBH3 in both the cell lines
co-immunoprecipitation of ALKBH3 (ALKBH3 [7]; PC-3, endogenous proteins, anti-RAD51C antibody): ALKBH3 could indeed be immunoprecipitated with RAD51C
effect of ATP exclusion or ATP-γ-S on RAD51C stimulation (ALKBH3 [8]; ALKBH3 0.2 μM, RAD51C 4.0 μM): did not affect the results
formaldehyde release, RAD51C only (ALKBH3 [8]; RAD51C without ALKBH3): did not result in any formaldehyde release
effect on 3meC level (ALKBH3 [9]): reduction in the levels of 3meC in 3′-tailed DNA was higher compared to the ALKBH3 alone
Km (ALKBH3 [10]; [16]): 1.7 µM
kcat/KM (ALKBH3 [10]; [16]): 2.6 min^-1μM^-1
Vmax (ALKBH3 [10]; 3′-tailed DNA, RAD51C 4 μM with ALKBH3 0.2 μM): increased the Vmax for ALKBH3 reaction
effect on mutant ALKBH3 activity [11]: indistinguishable from the mutant ALKBH3 alone

B1: RAD51CΔ42–52 (protein)
chain: MRGKTFRFEMQRDLVSFPLSPAVRVKLVSAGFQTAEELLEVSKAEALETLQIIRRECLTNKPRYAGTSESHKKCTALELLEQEHTQGFIITFCSALDDILGGGVPLMKTTEICGAPGVGKTQLCMQLAVDVQIPECFGGVAGEAVFIDTEGSFMVDRVVDLATACIQHLQLIAEKHKGEEHRKALEDFTLDNILSHIYYFRCRDYTELLAQVYLLPDFLSEHSKVRLVIVDGIAFPFRHDLDDLSLRTRLLNGLAQQMISLANNHRLAVILTNQMTTKIDRNQALLVPALGESWGHAATIRLIFHWDRKQRLATLYKSPSQKECTVLFQIKPQGFRDTVVTSACSLQTEGSLSTRKRSRDPEEEL
modifications: left off: Gal4 activation domain, end not stated, kept
pull-down by GST-ALKBH3 (GST-ALKBH3): could not be pulled down by GST-ALKBH3
yeast two-hybrid interaction with ALKBH3 (ALKBH3 [6]): completely abolished
yeast two-hybrid interaction with RAD51B (RAD51B): interacted strongly
yeast two-hybrid interaction with XRCC3 (XRCC3): interacted strongly
yeast two-hybrid interaction with RAD51 (RAD51): weak interaction
yeast two-hybrid interaction with RAD51D (RAD51D): weak interaction
co-immunoprecipitation of ALKBH3 (ALKBH3 [7]; [15]): not with RAD51CΔ42–52
co-immunoprecipitation of endogenous ALKBH3 (ALKBH3 [7]; anti-Flag): significantly reduced amount of endogenous ALKBH3 was immunoprecipitated
effect on 3meC level (ALKBH3 [9]): could not result in any significant reduction in the levels of 3meC compared to ALKBH3 alone
kcat/KM (ALKBH3 [10]; [16]): 1.42 min^-1μM^-1
3meC signal increase after mutant expression (PC3 cells; stable RAD51C knockdown PC3, MMS 400 μM, at least 50 cells counted): at least 50%
3meC signal increase after mutant expression (NCI-H23 cells [12]): at least 50%
